A word on the AUC: it is the area under the concentration-time curve, a measure of exposure. Low readings indicate less exposure, high ones more exposure. Broadly, the AUC(0-inf) is total exposure, with the tail of the curve extrapolated. As usually defined, the IC50 is the concentration that gives 50% inhibition. A word on the inhibition: it is the percentage by which the read-out fell short of the control.

These results are taken from ChEMBL document CHEMBL4033795, “Design, Synthesis, and Structure-Activity Relationship Study of 2-Oxo-3,4-dihydropyrimido[4,5- d]pyrimidines as New Colony Stimulating Factor 1 Receptor (CSF1R) Kinase Inhibitors” (J Med Chem, 2018).

Data set [1] has as its system RAW264.7. The data set is described as follows: Downregulation of ARG1 mRNA expression in mouse RAW264.7 cells after 48 hrs by qRT-PCR analysis relative to DMSO. The format is functional, cell-based. The method, boiled down: (§1)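 RAW264.7 macrophages were treated 48 h with compound at 0.08, 0.4 or 2.0 μM, or DMSO vehicle. Total RNA was extracted with TRIzol and transcripts were quantified by qRT-PCR using gene-specific primers. Run three times, each in triplicate.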
For orientation: Quantitative PCR measures a nucleic acid by following its amplification.

The subject of another data set is Rattus norvegicus. The data set is described as follows: AUC (0 to infinity) in Sprague-Dawley rat at 25 mg/kg administered via oral gavage measured up to 72 hrs by LC/MS analysis. Particulars: in vivo. It is filed as ADME, organism-based. More on the design: dose 25 mg/kg, route oral, time infinity. In short, it runs like this:
(§2)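 Male Sprague-Dawley rats, 4–6 weeks old, acclimatised 1 week, were dosed iv at 5 mg/kg or by oral gavage at 25 mg/kg. Vehicle was 2% DMSO, 4% EtOH, 4% castor oil, 90% H2O. Blood was drawn by orbital sinus puncture from 2 min to 72 h into heparinized tubes. Plasma was assayed by LC/MS with propranolol as internal standard. Three animals per group.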

Data set [2] can be described thus: AUC (0 to infinity) in Sprague-Dawley rat at 5 mg/kg, iv measured up to 72 hrs by LC/MS analysis. It is filed as ADME, organism-based. Details: dose 5 mg/kg, time infinity, route intravenous. Particulars: in vivo. The method, boiled down: as §2
The target in data set [3] is Mast/stem cell growth factor receptor Kit (Homo sapiens, UniProt P10721). The data set is described as follows: Inhibition of recombinant cytoplasmic human His-tagged KIT expressed in baculovirus using […] peptide as substrate after 1 hr by FRET-based Z'-Lyte assay.
Chain of Mast/stem cell growth factor receptor Kit (P10721 whole entry, the tested form may be a part): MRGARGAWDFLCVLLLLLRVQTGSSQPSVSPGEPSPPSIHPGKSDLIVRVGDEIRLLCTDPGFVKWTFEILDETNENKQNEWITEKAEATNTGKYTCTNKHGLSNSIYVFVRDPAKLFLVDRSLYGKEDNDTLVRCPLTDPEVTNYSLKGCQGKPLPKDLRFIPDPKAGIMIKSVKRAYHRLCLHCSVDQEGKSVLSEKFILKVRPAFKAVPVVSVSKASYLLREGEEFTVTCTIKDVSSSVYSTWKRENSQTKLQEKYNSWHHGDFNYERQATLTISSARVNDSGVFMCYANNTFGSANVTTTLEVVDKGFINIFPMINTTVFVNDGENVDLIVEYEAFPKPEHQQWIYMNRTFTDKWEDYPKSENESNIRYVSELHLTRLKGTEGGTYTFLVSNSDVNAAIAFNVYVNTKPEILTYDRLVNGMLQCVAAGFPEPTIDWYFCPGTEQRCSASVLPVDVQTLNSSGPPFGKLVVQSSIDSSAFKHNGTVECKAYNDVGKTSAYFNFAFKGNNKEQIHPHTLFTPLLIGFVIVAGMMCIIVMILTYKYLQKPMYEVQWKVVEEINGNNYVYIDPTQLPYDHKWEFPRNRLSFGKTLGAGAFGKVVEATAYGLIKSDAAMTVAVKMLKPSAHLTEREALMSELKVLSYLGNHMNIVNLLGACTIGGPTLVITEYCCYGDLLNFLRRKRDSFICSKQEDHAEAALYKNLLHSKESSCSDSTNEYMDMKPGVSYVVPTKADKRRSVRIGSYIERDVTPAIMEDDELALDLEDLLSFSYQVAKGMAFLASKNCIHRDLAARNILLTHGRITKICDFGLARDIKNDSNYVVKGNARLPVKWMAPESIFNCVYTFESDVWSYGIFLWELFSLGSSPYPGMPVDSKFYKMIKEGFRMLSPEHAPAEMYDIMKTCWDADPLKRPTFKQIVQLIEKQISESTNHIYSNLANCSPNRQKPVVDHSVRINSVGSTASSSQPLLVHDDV
In data set [4] the target is Fibroblast growth factor receptor 1 (Homo sapiens, UniProt P11362). Nature of the data set: Inhibition of cytoplasmic recombinant human His-tagged FGFR1 (308 to 731 residues) expressed in baculovirus using tyr4 peptide as substrate after 1 hr by FRET-based Z'-Lyte assay.
Chain of Fibroblast growth factor receptor 1 (P11362 whole entry, the tested form may be a part): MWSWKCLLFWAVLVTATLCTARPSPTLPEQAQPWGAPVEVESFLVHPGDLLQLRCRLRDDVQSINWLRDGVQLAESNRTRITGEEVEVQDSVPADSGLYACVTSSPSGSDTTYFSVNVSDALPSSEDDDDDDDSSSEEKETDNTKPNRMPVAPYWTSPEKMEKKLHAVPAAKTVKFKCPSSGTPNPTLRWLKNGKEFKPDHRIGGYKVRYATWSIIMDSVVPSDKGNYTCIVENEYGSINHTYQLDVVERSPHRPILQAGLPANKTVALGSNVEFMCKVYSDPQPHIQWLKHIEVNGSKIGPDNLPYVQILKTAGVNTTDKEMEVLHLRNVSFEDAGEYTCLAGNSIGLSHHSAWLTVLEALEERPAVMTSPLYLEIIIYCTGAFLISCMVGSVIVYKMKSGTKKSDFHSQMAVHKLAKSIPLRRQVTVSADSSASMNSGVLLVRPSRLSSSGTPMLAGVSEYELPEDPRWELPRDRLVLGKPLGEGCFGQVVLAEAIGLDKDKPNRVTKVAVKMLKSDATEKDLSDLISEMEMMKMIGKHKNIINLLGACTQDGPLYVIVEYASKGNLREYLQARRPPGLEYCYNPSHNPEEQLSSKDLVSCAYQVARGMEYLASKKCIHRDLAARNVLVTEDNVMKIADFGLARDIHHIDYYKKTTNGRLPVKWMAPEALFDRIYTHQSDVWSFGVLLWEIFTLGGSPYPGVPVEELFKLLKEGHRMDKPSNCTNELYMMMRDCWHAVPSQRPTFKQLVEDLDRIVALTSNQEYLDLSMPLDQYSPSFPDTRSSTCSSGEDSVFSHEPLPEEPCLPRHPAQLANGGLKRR
Data set [5] has as its target Vascular endothelial growth factor receptor 2 (Homo sapiens) (UniProt P35968). The data set is described as follows: Inhibition of human KDR (R787 to P1253 residues) expressed in mammalian expression system at 100 nM by KINOMEscan assay relative to control.
Data set [6] deals with Tyrosine-protein kinase Lyn (Homo sapiens) (UniProt P07948). Nature of the data set: Inhibition of recombinant human LYN-A expressed in bacterial expression system at 100 nM by KINOMEscan assay relative to control.
Chain of Tyrosine-protein kinase Lyn (Homo sapiens) (P07948 2-512 limits assumed): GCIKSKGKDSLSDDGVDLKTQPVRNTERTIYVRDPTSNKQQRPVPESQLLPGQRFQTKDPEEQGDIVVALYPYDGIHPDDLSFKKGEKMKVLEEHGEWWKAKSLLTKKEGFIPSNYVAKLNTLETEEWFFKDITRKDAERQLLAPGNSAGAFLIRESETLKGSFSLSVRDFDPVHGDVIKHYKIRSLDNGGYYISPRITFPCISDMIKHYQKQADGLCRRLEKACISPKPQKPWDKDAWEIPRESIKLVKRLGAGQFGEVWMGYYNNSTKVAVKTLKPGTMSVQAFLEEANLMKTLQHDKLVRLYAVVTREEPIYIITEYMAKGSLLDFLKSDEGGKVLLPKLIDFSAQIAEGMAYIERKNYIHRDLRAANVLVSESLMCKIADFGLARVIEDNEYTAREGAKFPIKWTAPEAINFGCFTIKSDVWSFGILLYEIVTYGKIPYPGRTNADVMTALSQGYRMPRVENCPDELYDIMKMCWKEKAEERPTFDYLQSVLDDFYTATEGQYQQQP
Data set [7] has as its target Ephrin type-A receptor 1 (Homo sapiens) (UniProt P21709). The data set is described as follows: Inhibition of recombinant human EPHA1 (V588 to I913 residues) expressed in bacterial expression system at 100 nM by KINOMEscan assay relative to control.
Data set [8] deals with T1, Macrophage colony-stimulating factor 1 receptor (Mus musculus) (UniProt P09581).
T1 sequence (whole entry): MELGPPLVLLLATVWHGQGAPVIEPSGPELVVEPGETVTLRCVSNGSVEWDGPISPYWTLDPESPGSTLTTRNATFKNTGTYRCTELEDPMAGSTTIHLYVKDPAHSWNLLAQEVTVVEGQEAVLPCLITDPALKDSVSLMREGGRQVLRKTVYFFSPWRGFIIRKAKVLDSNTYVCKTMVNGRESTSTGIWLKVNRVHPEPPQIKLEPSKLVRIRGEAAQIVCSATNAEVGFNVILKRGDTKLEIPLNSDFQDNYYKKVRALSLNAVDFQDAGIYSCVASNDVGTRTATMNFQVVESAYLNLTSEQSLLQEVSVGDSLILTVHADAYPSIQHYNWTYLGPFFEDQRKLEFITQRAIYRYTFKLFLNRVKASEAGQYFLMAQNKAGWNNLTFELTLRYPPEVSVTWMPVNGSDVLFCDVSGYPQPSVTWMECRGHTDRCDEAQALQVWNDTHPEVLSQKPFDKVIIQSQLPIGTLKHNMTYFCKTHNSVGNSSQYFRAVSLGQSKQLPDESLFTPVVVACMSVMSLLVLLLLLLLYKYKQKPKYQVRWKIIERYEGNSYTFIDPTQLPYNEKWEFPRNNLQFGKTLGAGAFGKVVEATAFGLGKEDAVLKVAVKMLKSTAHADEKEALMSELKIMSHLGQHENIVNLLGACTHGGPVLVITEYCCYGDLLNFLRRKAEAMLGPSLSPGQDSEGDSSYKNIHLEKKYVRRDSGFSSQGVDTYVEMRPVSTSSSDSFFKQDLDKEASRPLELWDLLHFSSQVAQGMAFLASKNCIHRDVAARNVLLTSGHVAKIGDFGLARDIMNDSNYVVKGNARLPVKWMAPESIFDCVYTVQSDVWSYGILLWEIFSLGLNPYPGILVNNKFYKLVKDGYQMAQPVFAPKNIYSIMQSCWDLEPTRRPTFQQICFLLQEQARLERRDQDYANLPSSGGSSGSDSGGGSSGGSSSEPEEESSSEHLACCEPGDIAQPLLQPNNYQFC
Nature of the data set: Inhibition of CSF1R phosphorylation in mouse RAW264.7 cells preincubated for 6 hrs followed by CSF1 stimulation for 20 mins by Western blot analysis. It is filed as cell-based. In short, it runs like this: (§3)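 RAW264.7 cells were seeded, incubated overnight and treated 6 h with graded compound concentrations, then stimulated 20 min with CSF-1 (50 ng/mL). Lysates were run on 8−12% SDS-PAGE and immunoblotted for p-CSF1R (Tyr723), CSF1R, p-AKT, AKT and GAPDH. Bands were quantified and normalized to GAPDH. Mean ± SEM of at least three experiments.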
(In western blotting, separated proteins are transferred to a membrane and probed.)

Data set [9] deals with T1, Macrophage colony-stimulating factor 1 receptor (Mus musculus). Nature of the data set: Inhibition of CSF1R in mouse RAW264.7 cells assessed as suppression of AKT phosphorylation preincubated for 6 hrs followed by CSF1 stimulation for 20 mins by Western blot analysis. It is filed as cell-based. The method, boiled down: as §3
In data set [10] the test system is RAW264.7. Nature of the data set: Antimigratory activity against mouse RAW264.7 cells assessed as inhibition of human LNCaP-MDV-CM mediated macrophage migration at 1.25 uM after 24 hrs by crystal violet staining based transwell assay relative to control. It is filed as functional. The note with it: RAW264.7, 24 h. In short, it runs like this:
(§4)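 RAW264.7 cells, (2−4) × 10^5, were placed serum-free in the upper insert of a transwell. The lower chamber held conditioned medium from LNCaP cells grown 48 h in 10% FBS RPMI 1640 with 10 μM MDV3100 or DMSO. Compound at 0.625–5.0 μM was added to the top chamber for 24 h at 37 °C. Migrated cells were fixed in methanol, stained with 0.25% crystal violet and counted in six random fields at 200×. Three independent experiments.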

In data set [11] the test system is RAW264.7. The data set is described as follows: Antimigratory activity against mouse RAW264.7 cells assessed as inhibition of human LNCaP-MDV-CM mediated macrophage migration at 5 uM after 24 hrs by crystal violet staining based transwell assay relative to control. The format is functional. The note with it: RAW264.7, 24 h. In short, it runs like this:
as §4

The subject of data set [12] is RAW264.7. Nature of the data set: Downregulation of IL10 mRNA expression in mouse RAW264.7 cells after 48 hrs by qRT-PCR analysis relative to DMSO. The format is functional, cell-based. The method, boiled down:
as §1

Data set [13] concerns RAW264.7. The data set is described as follows: Inhibition of protumorigenic potential of mouse RAW264.7 cells assessed as abrogation of human LNCAP cell growth enhancement of macrophages at 0.4 uM co-cultured for 48 hrs by CCK8 assay relative to control. It is filed as functional. The note with it: RAW264.7, 48 h. The method, boiled down: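 LNCaP cells, (2−4) × 10^5, were seeded in the lower transwell chamber. After 2 h, (1−2) × 10^6 RAW264.7 cells were added in a 0.4 μm insert. Compound at 0.016–2.0 μM was added to the top chamber and cells were cocultured 48 h at 37 °C. LNCaP cells were then imaged and counted by CCK8. Run three times, each in triplicate.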
On the technique in general: Tetrazolium assays rely on reduction of a dye to a coloured formazan, in cell work by metabolically active cells.

Chain of Vascular endothelial growth factor receptor 2 (Homo sapiens) (P35968 whole entry, the tested form may be a part): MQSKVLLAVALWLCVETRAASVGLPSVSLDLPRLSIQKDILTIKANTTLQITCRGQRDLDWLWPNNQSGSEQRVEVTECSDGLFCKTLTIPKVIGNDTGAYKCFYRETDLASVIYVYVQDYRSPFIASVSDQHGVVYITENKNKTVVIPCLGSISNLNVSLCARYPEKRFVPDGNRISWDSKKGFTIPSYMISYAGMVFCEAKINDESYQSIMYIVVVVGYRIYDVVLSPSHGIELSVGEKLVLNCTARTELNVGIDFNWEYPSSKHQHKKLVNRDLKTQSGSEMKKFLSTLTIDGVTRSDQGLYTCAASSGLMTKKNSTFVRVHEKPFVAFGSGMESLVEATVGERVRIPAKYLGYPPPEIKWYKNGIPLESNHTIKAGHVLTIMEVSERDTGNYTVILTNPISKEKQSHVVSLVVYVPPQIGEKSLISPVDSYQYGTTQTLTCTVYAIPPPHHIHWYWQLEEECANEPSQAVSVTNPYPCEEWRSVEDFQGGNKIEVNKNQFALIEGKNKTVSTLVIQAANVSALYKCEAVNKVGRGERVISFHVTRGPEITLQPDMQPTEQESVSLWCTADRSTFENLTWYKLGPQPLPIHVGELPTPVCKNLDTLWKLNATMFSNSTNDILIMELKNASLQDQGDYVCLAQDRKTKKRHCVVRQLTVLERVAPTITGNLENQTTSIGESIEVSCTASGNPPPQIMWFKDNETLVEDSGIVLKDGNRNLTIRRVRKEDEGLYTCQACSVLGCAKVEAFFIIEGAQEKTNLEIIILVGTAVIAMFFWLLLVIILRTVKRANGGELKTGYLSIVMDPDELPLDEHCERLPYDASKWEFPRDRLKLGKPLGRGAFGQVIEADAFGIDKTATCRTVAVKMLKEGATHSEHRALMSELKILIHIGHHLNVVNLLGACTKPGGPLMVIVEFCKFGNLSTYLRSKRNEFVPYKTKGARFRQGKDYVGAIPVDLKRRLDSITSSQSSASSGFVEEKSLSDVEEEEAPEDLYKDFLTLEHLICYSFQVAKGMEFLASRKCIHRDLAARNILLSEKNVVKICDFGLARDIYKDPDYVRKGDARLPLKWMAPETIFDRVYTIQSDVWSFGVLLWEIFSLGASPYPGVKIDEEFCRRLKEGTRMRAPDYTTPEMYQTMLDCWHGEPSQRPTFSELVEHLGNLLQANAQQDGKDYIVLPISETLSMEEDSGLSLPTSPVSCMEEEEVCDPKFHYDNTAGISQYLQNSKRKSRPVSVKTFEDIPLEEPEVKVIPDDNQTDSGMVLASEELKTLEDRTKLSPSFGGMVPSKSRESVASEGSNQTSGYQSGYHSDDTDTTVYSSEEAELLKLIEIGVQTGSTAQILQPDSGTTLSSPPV
Chain of Ephrin type-A receptor 1 (Homo sapiens) (P21709 whole entry, the tested form may be a part): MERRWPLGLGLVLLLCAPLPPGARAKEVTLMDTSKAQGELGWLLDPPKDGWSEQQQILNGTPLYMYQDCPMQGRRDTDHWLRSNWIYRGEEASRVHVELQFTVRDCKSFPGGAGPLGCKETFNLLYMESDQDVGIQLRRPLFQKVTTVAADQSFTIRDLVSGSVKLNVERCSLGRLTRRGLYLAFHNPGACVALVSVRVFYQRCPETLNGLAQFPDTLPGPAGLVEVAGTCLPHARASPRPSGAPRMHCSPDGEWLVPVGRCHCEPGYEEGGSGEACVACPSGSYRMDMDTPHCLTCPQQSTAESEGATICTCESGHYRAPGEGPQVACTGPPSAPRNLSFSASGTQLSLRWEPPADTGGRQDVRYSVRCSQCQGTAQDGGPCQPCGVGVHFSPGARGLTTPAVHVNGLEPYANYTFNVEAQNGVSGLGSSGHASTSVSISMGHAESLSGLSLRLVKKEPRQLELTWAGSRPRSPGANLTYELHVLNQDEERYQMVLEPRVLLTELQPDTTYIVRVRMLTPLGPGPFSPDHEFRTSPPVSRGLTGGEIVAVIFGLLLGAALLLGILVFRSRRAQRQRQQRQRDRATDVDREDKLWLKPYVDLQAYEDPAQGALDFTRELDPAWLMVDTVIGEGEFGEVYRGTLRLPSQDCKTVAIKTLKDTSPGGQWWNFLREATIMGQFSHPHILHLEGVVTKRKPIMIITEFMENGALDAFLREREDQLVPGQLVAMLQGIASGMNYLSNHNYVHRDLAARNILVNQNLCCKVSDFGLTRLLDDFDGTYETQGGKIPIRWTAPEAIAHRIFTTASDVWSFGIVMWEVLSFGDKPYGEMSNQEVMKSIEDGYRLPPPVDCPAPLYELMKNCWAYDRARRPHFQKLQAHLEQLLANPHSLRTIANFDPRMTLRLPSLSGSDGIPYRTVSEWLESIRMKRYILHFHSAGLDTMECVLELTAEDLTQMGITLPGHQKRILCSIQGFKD

Regarding `CCC(=O)N1CC[C@H](N2C(=O)N(c3cc(OC)ccc3Cl)Cc3cnc(Nc4ccc(N5CCN(C6COC6)CC5)c(C)c4)nc32)C1`, the Activity result in the data set on RAW264.7 [1] and in the data set on RAW264.7 [12] was “Dose-dependent effect” throughout. The compound further had an AUC in the data set on Rattus norvegicus of 6462 ng·h/mL. The AUC(0-inf) in data set [2] turned out to be 2910 ng·h/mL. The results for the IC50 in data set [3] and in data set [4] were 30 nM and 10 nM, respectively. Also, the inhibition was more than 90% in [5]; more than 90% in data set [6]; more than 90% in [7]; “Dose-dependent effect” in [8]; “Dose-dependent effect” in [9]. In the data set with RAW264.7 [10], the inhibition at 1.25 µM was 52.7%. Besides, the inhibition at 5 µM with RAW264.7 [11] came to 90.7%. Moreover, the inhibition at 0.4 µM in the data set on RAW264.7 [13] was determined as 85%.
